# Published values collected from several papers.
# Protocols differ between the studies behind these lines.
# Cell line: HEK293
# Effect on: cell growth or viability
Compound,method,time,IC50
Cc1nc2ccccc2c(O)c1-c1ccc(Cl)cc1,,,> 10 µM
CC(=O)Oc1ccc2oc(=O)cc(CSC(C)=O)c2c1,MTT,36 h,> 20 µM
C[C@@H](O)C(=O)CCCCC[C@@H]1NC(=O)[C@H]2CCCN2C(=O)[C@H](Cc2ccccc2)NC(=O)C(C)(C)NC1=O,XTT,,0.04 µM
O=C(c1cc(-c2cccs2)[nH]n1)N1CCN(S(=O)(=O)c2ccc(Cl)s2)CC1,,,> 10 µM
O=c1cc(CCl)c2cc(O)ccc2o1,MTT,36 h,> 20 µM
Cc1[nH]c(C)c(-c2ccc(C(=O)c3ccc(Cl)cc3)cc2)c(=O)c1Br,,,> 10 µM
c1ccc2c(OCCCCCCN3CCCCCC3)cccc2c1,,48 h,11.8 µM
CC(=O)SCc1cc(=O)oc2ccc(O)cc12,MTT,36 h,> 20 µM
CCCc1ccc(OCCCCCN2CCCCCC2)cc1,,48 h,33.3 µM
Cc1c(C)c2c(O)cc(O)cc2oc1=O,MTT,36 h,> 20 µM
C[C@@H](O)C(=O)CCCCCCC(=O)Nc1ccccc1,XTT,,35.6 µM
CCCCCCCCc1c(C)[nH]c(C)c(C#N)c1=O,,,> 10 µM
CC(=O)O[C@H](C)C(=O)CCCCC[C@@H]1NC(=O)[C@H]2CCCN2C(=O)[C@H](Cc2ccccc2)NC(=O)C(C)(C)NC1=O,XTT,,0.006 µM
COc1cccc2c1C(=O)c1c(O)c3c(c(O)c1C2=O)C[C@@](O)(C(=O)CO)C[C@@H]3O[C@H]1C[C@H](N)[C@H](O)[C@H](C)O1,MTT,24 h,> 40 µM
